{"source": "ChEMBL document CHEMBL1155362", "about": "“Synthesis, characterization and derivatization of some novel types of mono- and bis-imidazolidineiminothiones and imidazolidineiminodithiones with antitumor, antiviral, antibacterial and antifungal activities--part I” (Eur J Med Chem, 2009)", "key": {"[1]": {"system": "Candida albicans", "assay": "Antifungal activity against Candida albicans IMRU 3669 at 4 mg/ml by agar disk diffusion assay", "assay_type": "functional", "conditions": "read-out: DIZ"}, "[2]": {"system": "Aspergillus niger", "assay": "Antifungal activity against Aspergillus niger IMI 31726 at 4 mg/ml by agar disk diffusion assay", "assay_type": "functional", "conditions": "read-out: DIZ"}, "[3]": {"system": "Hepatovirus A", "assay": "Antiviral activity against Hepatitis A virus infected african green monkey Vero cells at 10^-4 dilution of 5 mg/ml by plaque formation assay", "assay_type": "functional", "how_it_was_run": "(§1)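 Compound dilutions prepared from a 5 mg/mL DMSO stock, using the maximum non-toxic dilution for Vero cells over 3 days; 0.1 mL virus (10³) mixed with 0.1 mL compound for 1 h at room temperature; mixture inoculated onto washed Vero monolayers in 12-well plates and adsorbed at 37 °C; 2× MEM/agarose overlay applied; read-out % reduction in plaque count versus untreated virus control.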"}, "[4]": {"system": "Human alphaherpesvirus 1", "assay": "Antiviral activity against HSV1 infected african green monkey Vero cells at 10^-4 dilution of 5 mg/ml by plaque formation assay", "assay_type": "functional", "how_it_was_run": "as §1"}, "[5]": {"system": "Coxsackievirus B4", "assay": "Antiviral activity against Coxsackievirus B4 infected african green monkey Vero cells at 10^-4 dilution of 5 mg/ml by plaque formation assay", "assay_type": "functional, organism-based", "how_it_was_run": "as §1"}, "[6]": {"system": "Escherichia coli", "assay": "Antibacterial activity against Escherichia coli NCTC 10416 at 4 mg/ml by agar disk diffusion assay", "assay_type": "functional", "conditions": "read-out: DIZ"}, "[7]": {"system": "Salmonella typhi", "assay": "Antibacterial activity against Salmonella typhi NCIMB 9331 at 4 mg/ml by agar disk diffusion assay", "assay_type": "functional, Salmonella enterica subsp. enterica serovar Typhi", "conditions": "Salmonella enterica, read-out: DIZ"}, "[8]": {"system": "Bacillus subtilis", "assay": "Antibacterial activity against Bacillus subtilis NCTC 1040 at 4 mg/ml by agar disk diffusion assay", "assay_type": "functional", "conditions": "read-out: DIZ"}, "[9]": {"system": "Staphylococcus aureus", "assay": "Antibacterial activity against Staphylococcus aureus NCTC 7447 at 4 mg/ml by agar disk diffusion assay", "assay_type": "functional", "conditions": "read-out: DIZ"}, "[10]": {"system": "Candida albicans", "assay": "Antifungal activity against Candida albicans IMRU 3669 at 1 mg/ml by agar disk diffusion assay", "assay_type": "functional", "conditions": "read-out: DIZ", "how_it_was_run": "(§2)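 Fungi maintained on Czapek's Dox agar; agar well diffusion with 1 cm wells and […] of each concentration (1, 2.5, 5 mg/mL) in DMF; inhibition zone diameter measured.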"}, "[11]": {"system": "Aspergillus niger", "assay": "Antifungal activity against Aspergillus niger IMI 31726 at 1 mg/ml by agar disk diffusion assay", "assay_type": "functional", "conditions": "read-out: DIZ"}, "[12]": {"system": "Hepatovirus A", "assay": "Antiviral activity against HAV infected african green monkey Vero cells at 10^-2 dilution of 5 mg/ml by plaque formation assay", "assay_type": "functional", "how_it_was_run": "as §1"}, "[13]": {"system": "Human alphaherpesvirus 1", "assay": "Antiviral activity against HSV1 infected african green monkey Vero cells at 10^-2 dilution of 5 mg/ml by plaque formation assay", "assay_type": "functional", "how_it_was_run": "as §1"}, "[14]": {"system": "Coxsackievirus B4", "assay": "Antiviral activity against Coxsackievirus B4 infected african green monkey Vero cells at 10^-2 dilution of 5 mg/ml by plaque formation assay", "assay_type": "functional", "how_it_was_run": "as §1"}, "[15]": {"system": "Escherichia coli", "assay": "Antibacterial activity against Escherichia coli NCTC 10416 at 1 mg/ml by agar disk diffusion assay", "assay_type": "functional", "conditions": "read-out: DIZ"}, "[16]": {"system": "Salmonella typhi", "assay": "Antibacterial activity against Salmonella typhi NCIMB 9331 at 1 mg/ml by agar disk diffusion assay", "assay_type": "functional, Salmonella enterica subsp. enterica serovar Typhi", "conditions": "Salmonella enterica, read-out: DIZ"}, "[17]": {"system": "Bacillus subtilis", "assay": "Antibacterial activity against Bacillus subtilis NCTC 1040 at 1 mg/ml by agar disk diffusion assay", "assay_type": "functional", "conditions": "read-out: DIZ"}, "[18]": {"system": "Staphylococcus aureus", "assay": "Antibacterial activity against Staphylococcus aureus NCTC 7447 at 1 mg/ml by agar disk diffusion assay", "assay_type": "functional", "conditions": "read-out: DIZ"}, "[19]": {"system": "Bacillus subtilis", "assay": "Antibacterial activity against Bacillus subtilis NCIB 3610 at 5 mg/ml by agar disk diffusion assay", "assay_type": "functional", "conditions": "Bacillus subtilis, NCIB 3610; read-out: DIZ"}, "[20]": {"system": "Candida albicans", "assay": "Antifungal activity against Candida albicans IMRU 3669 at 5 mg/ml by agar disk diffusion assay", "assay_type": "functional", "conditions": "Candida albicans, IMRU 3669; read-out: DIZ", "how_it_was_run": "as §2"}, "[21]": {"system": "Candida albicans", "assay": "Antifungal activity against Candida albicans IMRU 3669 at 2.5 mg/ml by agar disk diffusion assay", "assay_type": "functional", "conditions": "read-out: DIZ", "how_it_was_run": "as §2"}, "[22]": {"system": "Aspergillus niger", "assay": "Antifungal activity against Aspergillus niger Ferm-BAM C-21 at 5 mg/ml by agar disk diffusion assay", "assay_type": "functional", "conditions": "read-out: DIZ", "how_it_was_run": "as §2"}, "[23]": {"system": "Aspergillus niger", "assay": "Antifungal activity against Aspergillus niger Ferm-BAM C-21 at 2.5 mg/ml by agar disk diffusion assay", "assay_type": "functional", "conditions": "read-out: DIZ", "how_it_was_run": "as §2"}, "[24]": {"system": "Aspergillus niger", "assay": "Antifungal activity against Aspergillus niger Ferm-BAM C-21 at 1 mg/ml by agar disk diffusion assay", "assay_type": "functional", "conditions": "read-out: DIZ", "how_it_was_run": "as §2"}, "[25]": {"system": "Bacillus subtilis", "assay": "Antimicrobial activity against Bacillus subtilis NCTC 1040 by macrotube dilution assay", "assay_type": "functional"}, "[26]": {"system": "Staphylococcus aureus", "assay": "Antimicrobial activity against Staphylococcus aureus NCTC 7447 by macrotube dilution assay", "assay_type": "functional"}, "[27]": {"system": "Klebsiella pneumoniae", "assay": "Antimicrobial activity against Klebsiella pneumoniae NCIMB 9111 by macrotube dilution assay", "assay_type": "functional"}, "[28]": {"system": "Salmonella typhi", "assay": "Antimicrobial activity against Salmonella typhi NCIMB 9331 by macrotube dilution assay", "assay_type": "functional, Salmonella enterica subsp. enterica serovar Typhi", "conditions": "Salmonella enterica"}, "[29]": {"system": "Candida albicans", "assay": "Antifungal activity against Candida albicans IMRU 3669 by macrotube dilution assay", "assay_type": "functional", "how_it_was_run": "(§3)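 Macrotube twofold dilution per NCCLS/CLSI guidelines for fungi; 2 mg compound in 2.0 mL DMF, serially diluted across 14 tubes of Czapek's Dox medium, with a control tube; inoculum added to halve the concentration; 30 °C for 72 h; MIC is the lowest concentration without visible growth.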"}, "[30]": {"system": "Aspergillus niger", "assay": "Antifungal activity against Aspergillus niger Ferm-BAM C-21 by macrotube dilution assay", "assay_type": "functional", "how_it_was_run": "as §3"}, "[31]": {"system": "Pseudomonas aeruginosa", "assay": "Antibacterial activity against Pseudomonas aeruginosa NCIB 9016 at 1 mg/ml by agar disk diffusion assay", "assay_type": "functional", "conditions": "Pseudomonas aeruginosa, NCIB 9016; read-out: DIZ"}, "[32]": {"system": "Pseudomonas aeruginosa", "assay": "Antibacterial activity against Pseudomonas aeruginosa NCIB 9016 at 2.5 mg/ml by agar disk diffusion assay", "assay_type": "functional", "conditions": "Pseudomonas aeruginosa, NCIB 9016; read-out: DIZ"}, "[33]": {"system": "Pseudomonas aeruginosa", "assay": "Antibacterial activity against Pseudomonas aeruginosa NCIB 9016 at 5 mg/ml by agar disk diffusion assay", "assay_type": "functional", "conditions": "Pseudomonas aeruginosa, NCIB 9016; read-out: DIZ"}, "[34]": {"system": "Bacillus subtilis", "assay": "Antibacterial activity against Bacillus subtilis NCIB 3610 at 1 mg/ml by agar disk diffusion assay", "assay_type": "functional", "conditions": "Bacillus subtilis, NCIB 3610; read-out: DIZ"}, "[35]": {"system": "Bacillus subtilis", "assay": "Antibacterial activity against Bacillus subtilis NCIB 3610 at 2.5 mg/ml by agar disk diffusion assay", "assay_type": "functional", "conditions": "Bacillus subtilis, NCIB 3610; read-out: DIZ"}}, "note": "Activity calls are given as the source filed them. The calls are words filed in the database; no cut-off is given here.", "data": [{"smiles": "N=C1C(=S)N(c2ccc(Br)cc2)C(=O)N1c1ccc(Cl)c(C(F)(F)F)c1", "values": [{"measurement": "zone of inhibition at 4000 µg/mL", "setting": "[1]", "value": 16, "unit": "mm"}, {"measurement": "zone of inhibition at 4000 µg/mL", "setting": "[2]", "value": 16, "unit": "mm"}, {"measurement": "Activity", "setting": "[3]", "value": "inactive"}, {"measurement": "Activity", "setting": "[4]", "value": 50, "unit": "%"}, {"measurement": "Activity", "setting": "[5]", "value": "inactive"}, {"measurement": "zone of inhibition at 4000 µg/mL", "setting": "[6]", "value": 18, "unit": "mm"}, {"measurement": "zone of inhibition at 4000 µg/mL", "setting": "[7]", "value": 16.5, "unit": "mm"}, {"measurement": "zone of inhibition at 4000 µg/mL", "setting": "[8]", "value": 16, "unit": "mm"}, {"measurement": "zone of inhibition at 4000 µg/mL", "setting": "[9]", "value": 17.5, "unit": "mm"}]}, {"smiles": "O=C1C(=S)N(c2ccc(Br)cc2)C(=O)N1c1ccc2c(c1)Cc1ccccc1-2", "values": [{"measurement": "zone of inhibition at 1000 µg/mL", "setting": "[10]", "value": 13, "unit": "mm"}, {"measurement": "zone of inhibition at 1000 µg/mL", "setting": "[11]", "value": 13, "unit": "mm"}, {"measurement": "Activity", "setting": "[12]", "value": "inactive"}, {"measurement": "Activity", "setting": "[13]", "value": 40, "unit": "%"}, {"measurement": "Activity", "setting": "[14]", "value": "inactive"}, {"measurement": "zone of inhibition at 1000 µg/mL", "setting": "[15]", "value": 11, "unit": "mm"}, {"measurement": "zone of inhibition at 1000 µg/mL", "setting": "[16]", "value": 12, "unit": "mm"}, {"measurement": "zone of inhibition at 1000 µg/mL", "setting": "[17]", "value": 14, "unit": "mm"}, {"measurement": "zone of inhibition at 1000 µg/mL", "setting": "[18]", "value": 13, "unit": "mm"}]}, {"smiles": "N=C1C(=S)N(c2ccc(I)cc2)C(=S)N1c1ccc(I)cc1", "values": [{"measurement": "zone of inhibition at 5000 µg/mL", "setting": "[19]", "value": 24, "unit": "mm"}, {"measurement": "zone of inhibition at 5000 µg/mL", "setting": "[20]", "value": 21, "unit": "mm"}, {"measurement": "zone of inhibition at 1000 µg/mL", "setting": "[10]", "value": 19, "unit": "mm"}, {"measurement": "zone of inhibition at 2500 µg/mL", "setting": "[21]", "value": 20, "unit": "mm"}, {"measurement": "zone of inhibition at 5000 µg/mL", "setting": "[22]", "value": 17, "unit": "mm"}, {"measurement": "zone of inhibition at 2500 µg/mL", "setting": "[23]", "value": 15, "unit": "mm"}, {"measurement": "zone of inhibition at 1000 µg/mL", "setting": "[24]", "value": 12, "unit": "mm"}, {"measurement": "MIC", "setting": "[25]", "value": 3.9, "unit": "µg/mL"}, {"measurement": "MIC", "setting": "[26]", "value": 15.6, "unit": "µg/mL"}, {"measurement": "MIC", "setting": "[27]", "value": 7.8, "unit": "µg/mL"}, {"measurement": "MIC", "setting": "[28]", "value": 1.95, "unit": "µg/mL"}, {"measurement": "MIC", "setting": "[29]", "value": 1.95, "unit": "µg/mL"}, {"measurement": "MIC", "setting": "[30]", "value": 0.49, "unit": "µg/mL"}, {"measurement": "zone of inhibition at 1000 µg/mL", "setting": "[31]", "value": 15, "unit": "mm"}, {"measurement": "zone of inhibition at 2500 µg/mL", "setting": "[32]", "value": 17, "unit": "mm"}, {"measurement": "zone of inhibition at 5000 µg/mL", "setting": "[33]", "value": 20, "unit": "mm"}, {"measurement": "zone of inhibition at 1000 µg/mL", "setting": "[34]", "value": 19, "unit": "mm"}, {"measurement": "zone of inhibition at 2500 µg/mL", "setting": "[35]", "value": 21, "unit": "mm"}]}]}
